Reference: publication PMC3799459 (Nucleic Acids Research, 2013)
One block for each molecule: values may come before it.

Key:
DNMT1 [1] = molecular target: T1, DNMT1 (Homo sapiens, UniProt P26358); test: DMSO tolerance of the DNMT1 Flashplate assay; assay type: biochemical
DNMT1 [2] = molecular target: T1, DNMT1; test: DNA-competition assay on DNMT1; assay type: biochemical; conditions: DNA duplex 0.05-1.0 µM, SAM 15 µM (1*:2), inhibitor IC10 to IC80
How it was run: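 Streptavidin Flashplate SPA with DNMT1 in HEPES pH 7.2 reaction buffer (EDTA, KCl, BSA), 37°C for 2 h. Biotinylated DNA duplex varied 0.05–1.0 µM; [methyl-3H]SAM (0.6 TBq/mmol) fixed at 15 µM, isotopic dilution 1*:2. Test compound adjusted from IC10 to IC80 at each DNA level. IC50 per DNA concentration from sigmoidal variable-slope fit; apparent kinetic constants from Michaelis–Menten fits at each compound concentration.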

DNMT1 [3] = molecular target: T1, DNMT1; test: SAM-competition assay on DNMT1; assay type: biochemical; conditions: SAM 0.5-15 µM, DNA duplex 1.0 µM, inhibitor IC10 to IC80
How it was run: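 DNMT1 Flashplate SPA in HEPES pH 7.2 buffer, 37°C, 2 h. [methyl-3H]SAM (0.6 TBq/mmol, isotopic dilution 1*:1) varied 0.5–15 µM at fixed 1.0 µM biotinylated DNA duplex. Test compound adjusted from IC10 to IC80 for each SAM level. IC50 at each SAM concentration from sigmoidal variable-slope fit; apparent kinetic constants per compound concentration by Michaelis–Menten fitting.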

human DNMT3A (DNMT3A-C) = human DNMT3A (DNMT3A-C) (Homo sapiens, UniProt Q9Y6K1); test: DNMT3A Flashplate SPA inhibition assay; assay type: biochemical
human DNMT3A (DNMT3A-C), sequence (Q9Y6K1 624-912): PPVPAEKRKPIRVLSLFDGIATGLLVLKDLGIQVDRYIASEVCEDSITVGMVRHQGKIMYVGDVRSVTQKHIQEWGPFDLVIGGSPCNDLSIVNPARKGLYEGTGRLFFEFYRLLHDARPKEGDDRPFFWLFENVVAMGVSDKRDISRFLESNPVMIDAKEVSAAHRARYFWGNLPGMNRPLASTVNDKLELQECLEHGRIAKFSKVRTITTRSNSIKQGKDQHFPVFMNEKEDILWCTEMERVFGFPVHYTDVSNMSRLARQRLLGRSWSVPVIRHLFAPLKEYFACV

M.SssI = M.SssI (Spiroplasma monobiae, UniProt P15840); test: M.SssI Flashplate SPA inhibition assay; assay type: biochemical, bacterial
M.SssI, sequence (P15840 whole entry): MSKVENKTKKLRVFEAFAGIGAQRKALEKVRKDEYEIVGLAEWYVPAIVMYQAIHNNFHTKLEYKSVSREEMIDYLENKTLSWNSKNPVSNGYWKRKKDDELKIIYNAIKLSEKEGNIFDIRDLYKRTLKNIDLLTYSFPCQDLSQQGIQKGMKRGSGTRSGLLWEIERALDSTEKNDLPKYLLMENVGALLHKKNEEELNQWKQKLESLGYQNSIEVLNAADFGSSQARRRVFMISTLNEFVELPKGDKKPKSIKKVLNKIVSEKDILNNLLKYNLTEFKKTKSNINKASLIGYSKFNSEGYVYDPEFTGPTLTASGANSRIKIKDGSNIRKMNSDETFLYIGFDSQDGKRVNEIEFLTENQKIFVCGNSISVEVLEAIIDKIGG
How it was run: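 Purchased M.SssI at 100 nM with 0.3 µM biotinylated non-methylated duplex and 1 µM SAM/[methyl-3H]SAM mix (3:1) in 1X NEBuffer 2; test compound ≤1% DMSO; 1 h at 37°C. Stopped in streptavidin Flashplate with 20 µM SAH, Tris-HCl pH 7.4; 1 h RT binding, Tween washes, scintillation cpm. %inhibition vs no-enzyme and no-compound controls; sigmoidal fit; two experiments in duplicate.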

DNMT1 [4] = molecular target: T1, DNMT1; test: Km determination of DNMT1 substrates; assay type: biochemical; conditions: read-out: Km of DNA for DNMT1; DNA 0.05-1.0 µM, 15 µM SAM

T1 sequence (P26358 whole entry): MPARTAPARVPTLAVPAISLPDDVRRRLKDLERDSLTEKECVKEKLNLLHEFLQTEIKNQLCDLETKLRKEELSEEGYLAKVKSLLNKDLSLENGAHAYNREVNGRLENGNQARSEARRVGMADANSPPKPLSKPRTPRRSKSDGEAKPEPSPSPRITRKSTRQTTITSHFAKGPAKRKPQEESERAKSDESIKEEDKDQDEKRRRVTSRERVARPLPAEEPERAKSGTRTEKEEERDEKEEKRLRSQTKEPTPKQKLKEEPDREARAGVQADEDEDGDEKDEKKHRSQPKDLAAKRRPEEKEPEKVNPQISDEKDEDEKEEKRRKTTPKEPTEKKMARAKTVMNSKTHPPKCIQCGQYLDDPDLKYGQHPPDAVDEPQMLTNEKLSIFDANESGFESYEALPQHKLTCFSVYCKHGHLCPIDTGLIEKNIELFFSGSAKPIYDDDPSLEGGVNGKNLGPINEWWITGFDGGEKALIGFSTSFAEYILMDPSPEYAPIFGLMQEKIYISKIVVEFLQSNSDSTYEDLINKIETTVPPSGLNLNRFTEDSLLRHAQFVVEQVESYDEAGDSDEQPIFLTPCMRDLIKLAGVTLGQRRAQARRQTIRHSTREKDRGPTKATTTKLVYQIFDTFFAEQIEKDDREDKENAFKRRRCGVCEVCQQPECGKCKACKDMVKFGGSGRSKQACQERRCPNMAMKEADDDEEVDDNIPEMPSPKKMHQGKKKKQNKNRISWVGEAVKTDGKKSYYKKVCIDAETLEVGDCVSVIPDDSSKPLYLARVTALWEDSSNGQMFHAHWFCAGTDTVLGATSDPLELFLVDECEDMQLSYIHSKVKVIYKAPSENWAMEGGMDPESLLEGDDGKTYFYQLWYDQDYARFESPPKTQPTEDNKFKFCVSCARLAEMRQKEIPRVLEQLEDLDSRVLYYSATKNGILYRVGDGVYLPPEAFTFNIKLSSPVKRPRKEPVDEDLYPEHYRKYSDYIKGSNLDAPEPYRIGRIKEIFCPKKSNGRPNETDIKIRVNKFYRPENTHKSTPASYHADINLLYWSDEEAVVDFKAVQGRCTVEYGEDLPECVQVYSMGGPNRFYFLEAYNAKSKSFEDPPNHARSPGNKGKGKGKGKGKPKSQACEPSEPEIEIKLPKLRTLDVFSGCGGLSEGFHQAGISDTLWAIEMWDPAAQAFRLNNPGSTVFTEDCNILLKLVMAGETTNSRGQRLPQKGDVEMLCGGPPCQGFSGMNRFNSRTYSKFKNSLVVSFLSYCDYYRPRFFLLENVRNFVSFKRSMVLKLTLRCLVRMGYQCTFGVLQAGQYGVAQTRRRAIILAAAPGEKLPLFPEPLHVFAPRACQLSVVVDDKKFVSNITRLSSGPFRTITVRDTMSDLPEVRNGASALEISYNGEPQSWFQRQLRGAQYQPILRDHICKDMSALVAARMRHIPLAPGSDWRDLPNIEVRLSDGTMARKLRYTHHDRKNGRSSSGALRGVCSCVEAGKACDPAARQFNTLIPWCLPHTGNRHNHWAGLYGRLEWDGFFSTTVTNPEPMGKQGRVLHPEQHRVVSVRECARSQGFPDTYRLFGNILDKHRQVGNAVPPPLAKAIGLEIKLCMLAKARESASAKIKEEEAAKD

Molecule: C[S+](C)[O-] [DMSO]
Stimulation of DNMT1 activity (DNMT1 [1]; 1 to 10% (v/v) DMSO): < 10%
Effect on DNMT1 activity (DNMT1 [1]; 15 to 50% (v/v) DMSO): inhibition

B1: DNA: biotinylated hemimethylated DNA duplex with 8 CpG, substrate of DNMT1 (Table 1) (nucleic acid)
sense: GATCGCCGATGCGCGAATCGCGATCGATGCGAT
antisense: ATCGCATCGATCGCGATTCGCGCATCGGCGATC
modifications: biotin; hemimethylated CpG; printed: 5′-GATmCGCmCGATGmCGmCGAATmCGmCGATmCGATGmCGAT
Km (DNMT1 [4]): ~0.27 µM

More lines, now with the values ahead:

Mechanism of inhibition towards DNA (DNMT1 [2]): uncompetitive inhibition
Mechanism of inhibition towards SAM (DNMT1 [3]): SAM-competitive
IC50 (human DNMT3A (DNMT3A-C)): 1.8 ± 0.6 µM
IC50 (M.SssI): 45 ± 7 µM
Molecule: Nc1ncnc2c1ncn2[C@@H]1O[C@H](C[C@@H](N)CC[C@H](N)C(=O)O)[C@@H](O)[C@H]1O [Sinefungin]

Mechanism of inhibition towards DNA (DNMT1 [2]): uncompetitive behavior
Mechanism of inhibition towards SAM (DNMT1 [3]): SAM non-competitive inhibitor
Molecule: O=C1c2ccccc2OC(c2ccccc2)C1(Cl)[N+](=O)[O-] (stereo not drawn) [Compound 47, 3-chloro-3-nitroflavanone]
